Key:
[1] = Initial concentration in Sprague-Dawley rat at 2 mg/kg, iv by LC-MS/MS analysis; format: ADME, organism-based; settings: in vivo
Method in brief: (§1)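 SD rats dosed iv or intragastrically. Plasma (50 µL) was mixed with diclofenac internal standard (50 ng/mL, 300 µL), vortexed, centrifuged at 4 °C, and the supernatant analysed by LC/MS/MS against spiked standard and QC curves. Noncompartmental parameters calculated; mean ± SD, n = 3 (bioavailability excepted).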

[2] = Toxicity in BALB/c mouse assessed as gait disturbance at 50 to 100 mg/kg, ig administered for 14 days; format: organism-based; settings: in vivo, po, 336 h, dose 50-100 mg/kg, time 14 day
Method in brief: (§2)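 BALB/c mice, 10 per group, gavaged daily for 14 days at 50 or 100 mg/kg; blank control group included. Hair, behaviour and neurological signs (fremitus, convulsion, spasm, gait disturbance) were observed. At day 14, mice were weighed and given routine blood tests and serum biochemistry (ALT, AST, urea, creatinine; n = 10). Liver and kidney were examined on paraffin-embedded histology sections.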

[3] = Hepatotoxicity in BALB/c mouse assessed as effect on serum ALT level at 50 to 100 mg/kg, ig administered for 14 days; format: toxicity, organism-based; settings: in vivo, po, 336 h, dose 50-100 mg/kg, time 14 day; method in brief: as §2
[4] = Half life in Sprague-Dawley rat at 2 mg/kg, iv by LC-MS/MS analysis; format: ADME, organism-based; settings: in vivo; method in brief: as §1
[5] = Toxicity in BALB/c mouse assessed as effect on body weight at 50 to 100 mg/kg, ig administered for 14 days; format: organism-based; settings: in vivo, po, 336 h, dose 50-100 mg/kg, time 14 day; method in brief: as §2
[6] = AUC (0 to t) in Sprague-Dawley rat at 2 mg/kg, iv by LC-MS/MS analysis; format: ADME, organism-based; set-up: dose 2 mg/kg; settings: in vivo
Method in brief: (§3)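 The acid metabolite of the parent ester was dosed directly to Sprague-Dawley rats, iv or intragastrically (n=3). Plasma (50 µL) was spiked with 5 µL DMSO, extracted with 300 µL acetonitrile containing 50 ng/mL diclofenac internal standard, then vortexed and centrifuged at 4 °C. Supernatant was quantified by LC/MS/MS against plasma calibration standards and QCs. AUC came from noncompartmental analysis.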

[7] = Oral bioavailability in Sprague-Dawley rat at 10 mg/kg by LC-MS/MS analysis; format: ADME, organism-based; settings: in vivo; method in brief: as §1
[8] = Renal toxicity in BALB/c mouse assessed as effect on serum creatinine level at 50 to 100 mg/kg, ig administered for 14 days; format: organism-based; settings: in vivo, po, 336 h, dose 50-100 mg/kg, time 14 day; method in brief: as §2
[9] = Toxicity in BALB/c mouse assessed as convulsion at 50 to 100 mg/kg, ig administered for 14 days; format: organism-based; settings: in vivo, po, 336 h, dose 50-100 mg/kg, time 14 day; method in brief: as §2
[10] = Toxicity in BALB/c mouse assessed as hepatocyte necrotic foci at 50 to 100 mg/kg, ig administered for 14 days; format: organism-based; settings: in vivo, po, 336 h, dose 50-100 mg/kg, time 14 day; method in brief: as §2
[11] = Toxicity in BALB/c mouse assessed as effect on hair at 50 to 100 mg/kg, ig administered for 14 days; format: organism-based; settings: in vivo, po, 336 h, dose 50-100 mg/kg, time 14 day; method in brief: as §2
[12] = Renal toxicity in BALB/c mouse assessed as effect on serum urea level at 50 to 100 mg/kg, ig administered for 14 days; format: organism-based; settings: in vivo, po, 336 h, dose 50-100 mg/kg, time 14 day; method in brief: as §2
[13] = molecular target: Cytochrome P450 3A4 (Homo sapiens, UniProt P08684); experiment: Inhibition of CYP3A4 in human liver microsomes using midazolam as substrate incubated for 5 mins followed by NADPH addition and measured after 20 mins by LC-MS/MS analysis; format: ADME
Sequence of Cytochrome P450 3A4 (P08684 whole entry, canonical isoform): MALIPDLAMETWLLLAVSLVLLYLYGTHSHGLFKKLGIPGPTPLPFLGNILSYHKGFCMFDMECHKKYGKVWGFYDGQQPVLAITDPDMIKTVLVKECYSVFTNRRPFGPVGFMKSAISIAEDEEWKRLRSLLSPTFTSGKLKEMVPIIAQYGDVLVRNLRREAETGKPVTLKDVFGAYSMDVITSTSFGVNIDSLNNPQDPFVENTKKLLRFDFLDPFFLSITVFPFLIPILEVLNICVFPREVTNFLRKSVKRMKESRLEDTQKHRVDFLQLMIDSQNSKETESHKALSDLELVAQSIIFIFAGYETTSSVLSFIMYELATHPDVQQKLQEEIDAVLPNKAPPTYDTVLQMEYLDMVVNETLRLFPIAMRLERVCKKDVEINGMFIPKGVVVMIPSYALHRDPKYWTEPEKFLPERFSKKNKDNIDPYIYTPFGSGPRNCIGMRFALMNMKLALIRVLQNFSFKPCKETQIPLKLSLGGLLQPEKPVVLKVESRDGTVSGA
Method in brief: (§4)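 Human liver microsomes at 0.2 mg/mL mixed with probe substrates, preincubated 5 min at 37 °C. Reaction started with NADPH and run 20 min at 37 °C in a shaking bath. Quenched, held at -20 °C for 1 h, centrifuged, and the supernatant analysed by LC/MS/MS. Assay validated with specific inhibitors for each isoform.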

[14] = Apparent permeability across apical to basolateral side in human Caco-2 cells at 10 uM incubated for 2 hrs LC-MS/MS analysis; format: ADME, cell-based; settings: Caco-2
Method in brief: (§5)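 Caco-2 monolayers, apical to basolateral direction. Plates preincubated 30 min at 37 °C, then exposed to 10 µM compound for 2 h at 37 °C without shaking. Donor and receiver samples were quenched, centrifuged and measured by LC/MS/MS, in duplicate. Papp calculated from receiver concentration, area and time. Monolayer integrity checked by TEER and by Lucifer yellow leakage (30 min, 37 °C, ex 485/em 530 nm).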

[15] = Toxicity in BALB/c mouse assessed as inflammatory infiltration in liver at 50 to 100 mg/kg, ig administered for 14 days; format: organism-based; settings: in vivo, po, 336 h, dose 50-100 mg/kg, time 14 day; method in brief: as §2
[16] = Toxicity in BALB/c mouse assessed as muscle spasm at 50 to 100 mg/kg, ig administered for 14 days; format: organism-based; settings: in vivo, po, 336 h, dose 50-100 mg/kg, time 14 day; method in brief: as §2
[17] = Cmax in Sprague-Dawley rat at 10 mg/kg, po by LC-MS/MS analysis; format: ADME, organism-based; set-up: route oral, dose 10 mg/kg; settings: in vivo; method in brief: as §1
[18] = AUC (0 to t) in Sprague-Dawley rat at 10 mg/kg, po by LC-MS/MS analysis; format: ADME, organism-based; set-up: dose 10 mg/kg; settings: in vivo
[19] = Permeability across apical to basolateral side in human Caco-2 cells assessed as […] yellow leakage at 10 uM incubated for 2 hrs LC-MS/MS analysis; format: ADME, cell-based; settings: caco-2, 2 h; method in brief: as §5
[20] = AUC (0 to infinity) in Sprague-Dawley rat at 10 mg/kg, po by LC-MS/MS analysis; format: ADME, organism-based; set-up: route oral, time infinity, dose 10 mg/kg; settings: in vivo; method in brief: as §3
[21] = Tmax in Sprague-Dawley rat at 10 mg/kg, po by LC-MS/MS analysis; format: ADME, organism-based; settings: in vivo; method in brief: as §1
[22] = MRT in Sprague-Dawley rat at 2 mg/kg, iv by LC-MS/MS analysis; format: ADME, organism-based; settings: in vivo; method in brief: as §1
[23] = in vitro; settings: human, liver microsomes
[24] = molecular target: Cytochrome P450 2C19 (Homo sapiens, UniProt P33261); experiment: Inhibition of CYP2C19 in human liver microsomes using omeprazole as substrate incubated for 5 mins followed by NADPH addition and measured after 20 mins by LC-MS/MS analysis; format: ADME; method in brief: as §4
Sequence of Cytochrome P450 2C19 (P33261 whole entry): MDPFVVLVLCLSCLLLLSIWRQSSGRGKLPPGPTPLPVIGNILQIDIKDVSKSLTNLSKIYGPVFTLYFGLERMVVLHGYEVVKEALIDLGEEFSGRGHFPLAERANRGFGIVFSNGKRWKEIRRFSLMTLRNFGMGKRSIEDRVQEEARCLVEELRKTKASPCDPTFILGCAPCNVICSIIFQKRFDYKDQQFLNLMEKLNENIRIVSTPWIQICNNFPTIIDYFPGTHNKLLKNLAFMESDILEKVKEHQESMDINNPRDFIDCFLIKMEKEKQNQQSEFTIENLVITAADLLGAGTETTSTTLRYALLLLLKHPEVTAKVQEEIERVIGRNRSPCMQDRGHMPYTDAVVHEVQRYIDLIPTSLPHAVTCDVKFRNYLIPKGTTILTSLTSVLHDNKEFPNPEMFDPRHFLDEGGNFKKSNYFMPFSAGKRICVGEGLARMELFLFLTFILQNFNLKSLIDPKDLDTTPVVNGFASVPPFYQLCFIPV

[25] = Toxicity in BALB/c mouse assessed as hepatocyte nucleus mitosis at 50 to 100 mg/kg, ig administered for 14 days; format: organism-based; settings: in vivo, po, 336 h, dose 50-100 mg/kg, time 14 day; method in brief: as §2
[26] = Toxicity in Kunming mouse assessed as organism death administered orally for 3 days and observed for 17 days starting from drug administration; settings: in vivo, po, 408 h, time 17 day
[27] = Toxicity in BALB/c mouse assessed as effect on liver megakaryocyte at 50 to 100 mg/kg, ig administered for 14 days; format: organism-based; settings: in vivo, po, 336 h, dose 50-100 mg/kg, time 14 day; method in brief: as §2
[28] = Half life in Sprague-Dawley rat at 10 mg/kg, po by LC-MS/MS analysis; format: ADME, organism-based; settings: in vivo; method in brief: as §1
[29] = AUC (0 to infinity) in Sprague-Dawley rat at 2 mg/kg, iv by LC-MS/MS analysis; format: ADME, organism-based; set-up: route intravenous, time infinity, dose 2 mg/kg; settings: in vivo; method in brief: as §3
[30] = Toxicity in BALB/c mouse assessed as fremitus at 50 to 100 mg/kg, ig administered for 14 days; format: organism-based; settings: in vivo, po, 336 h, dose 50-100 mg/kg, time 14 day; method in brief: as §2
[31] = Hepatotoxicity in BALB/c mouse assessed as effect on serum AST level at 50 to 100 mg/kg, ig administered for 14 days; format: toxicity, organism-based; settings: in vivo, po, 336 h, dose 50-100 mg/kg, time 14 day; method in brief: as §2
[32] = molecular target: Cytochrome P450 2D6 (Homo sapiens, UniProt P10635); experiment: Inhibition of CYP2D6 in human liver microsomes using dextromethorphan as substrate incubated for 5 mins followed by NADPH addition and measured after 20 mins by LC-MS/MS analysis
Sequence of Cytochrome P450 2D6 (P10635 whole entry): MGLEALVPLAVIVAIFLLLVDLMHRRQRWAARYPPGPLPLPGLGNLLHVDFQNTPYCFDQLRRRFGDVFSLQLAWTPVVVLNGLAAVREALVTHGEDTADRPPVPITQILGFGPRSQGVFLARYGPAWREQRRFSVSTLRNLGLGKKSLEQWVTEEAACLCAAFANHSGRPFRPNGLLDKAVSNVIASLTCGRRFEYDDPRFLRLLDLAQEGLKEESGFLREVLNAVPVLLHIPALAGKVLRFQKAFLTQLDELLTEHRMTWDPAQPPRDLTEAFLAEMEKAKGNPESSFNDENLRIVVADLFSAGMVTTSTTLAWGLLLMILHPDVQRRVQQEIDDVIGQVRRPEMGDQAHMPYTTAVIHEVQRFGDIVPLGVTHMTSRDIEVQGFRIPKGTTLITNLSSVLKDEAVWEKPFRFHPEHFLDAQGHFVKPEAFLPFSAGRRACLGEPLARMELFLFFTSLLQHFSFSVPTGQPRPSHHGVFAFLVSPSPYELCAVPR

Structure (SMILES): COc1ccc2cc(C(=O)NCCN(C)C)oc2c1.CS(=O)(=O)O
- C0 [1]: 17.2 ng/mL
- Activity [2]: Non-Toxic
- Activity [3]: Non-Toxic
- half-life [4]: 2.52 h
- Activity [5]: Non-Toxic
- AUC(0-t) [6]: 59.5 ng·h/mL
- bioavailability [7]: 83.1%
- Activity [8]: Non-Toxic
- Activity [9]: Non-Toxic
- Activity [10]: Toxic
- Activity [11]: Non-Toxic
- Activity [12]: Non-Toxic
- IC50 [13]: > 10 µM
- Papp A→B at 2 h, 10 µM [14]: 9.34 ×10⁻⁶ cm/s
- Activity [15]: Toxic
- Activity [16]: Non-Toxic
- Cmax [17]: 54.2 ng/mL
- AUC(0-t) [18]: 278 ng·h/mL
- Activity [19]: 0.158%
- AUC(0-inf) [20]: 286 ng·h/mL
- Tmax [21]: 0.5 h
- MRT [22]: 2.85 h
- half-life at 0.5 h, 100 µM [23]: 1.72 h
- IC50 [24]: > 10 µM
- Activity [25]: Toxic
- LD50 [26]: > 500 mg/kg/day
- Activity [27]: Toxic
- half-life [28]: 4.53 h
- AUC(0-inf) [29]: 69 ng·h/mL
- Activity [30]: Non-Toxic
- Activity [31]: Non-Toxic
- IC50 [32]: 7.84 µM

Reference: ChEMBL document CHEMBL4765342, “Substituted benzothiophene and benzofuran derivatives as a novel class of bone morphogenetic Protein-2 upregulators: Synthesis, anti-osteoporosis efficacies in ovariectomized rats and a zebrafish model, and ADME properties” (Eur J Med Chem, 2020)
